Data from ChEMBL document CHEMBL4665823, “Assessing the Perturbing Effects of Drugs on Lipid Bilayers Using Gramicidin Channel-Based In Silico and In Vitro Assays” (J Med Chem, 2020).
The source made the active and inactive calls. The rule behind the calls is not given here.

What was measured:
Lipid bilayer [1] = experiment: Induction of membrane perturbation in DC22:1PC LUV bilayer assessed as effect on potential of mean force by measuring reduction in deltaG for gramicidin mixture monomer to dimer and pure gramicidin-bilayer by fluorescence quenching assay
Lipid bilayer [2] = experiment: Induction of membrane perturbation in DC22:1PC LUV bilayer assessed as change in deltaG for pure gramicidin monomer to dimer by fluorescence quenching assay (reference value: 0 kcal/mol)
Lipid bilayer [3] = experiment: Induction of membrane perturbation in DC20:1PC LUV bilayer assessed as fluorescence quench rate by measuring gramicidin mixture monomer to dimer equilibrium at 1800 uM by fluorescence quenching assay
Lipid bilayer [4] = experiment: Induction of membrane perturbation in DC22:1PC LUV bilayer assessed as fluorescence quench rate by measuring increase in R(drug)/R(control) ratio by fluorescence quenching assay
Method in brief: (§1)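 ANTS-loaded (25 mM) DC22:1PC LUVs with gD at gramicidin:lipid 1:2000, rehydrated to 10 mM lipid, 3 h equilibration, 1 min sonication. Drug-exposed vesicles were incubated ≥10 min at 25 °C in the dark, then mixed by stopped-flow with Tl+ quench buffer (50 mM TlNO3, pH 7). Fluorescence (ex 352, em >450 nm) was fitted to a stretched exponential; rate given relative to drug-free control.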

Lipid bilayer [5] = experiment: Induction of membrane perturbation in DC18:1PC LUV bilayer assessed as fluorescence quench rate by measuring gramicidin mixture monomer to dimer equilibrium at 1800 uM by fluorescence quenching assay
Method in brief: (§2)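 DC18:1PC LUVs (gramicidin mixture gD:lipid 1:40,000) loaded with 25 mM ANTS at 10 mM lipid, equilibrated 3 h at room temperature, sonicated 1 min, about 130 nm diameter. Drug added; samples held ≥10 min at 25 °C in the dark, then stopped-flow mixed with 50 mM TlNO3/94 mM NaNO3/10 mM HEPES, pH 7. Ex 352 nm, em >450 nm; quench rate from stretched-exponential fit.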

Lipid bilayer [6] = experiment: Induction of membrane perturbation in DC22:1PC LUV bilayer assessed as fluorescence quench rate by measuring gramicidin mixture monomer to dimer equilibrium at 1800 uM by fluorescence quenching assay; method in brief: as §1
Lipid bilayer [7] = experiment: Induction of membrane perturbation in DC22:1PC LUV bilayer assessed as change in deltaG for gramicidin mixture monomer to dimer by fluorescence quenching assay (reference value: 0 kcal/mol)
Lipid bilayer [8] = experiment: Induction of membrane perturbation in DC18:1PC LUV bilayer assessed as fluorescence quench rate by measuring gramicidin mixture monomer to dimer equilibrium at 100 uM by fluorescence quenching assay
Lipid bilayer [9] = experiment: Induction of membrane perturbation in DC20:1PC LUV bilayer assessed as fluorescence quench rate by measuring gramicidin mixture monomer to dimer equilibrium at 100 uM by fluorescence quenching assay
Lipid bilayer [10] = experiment: Induction of membrane perturbation in DC18:1PC LUV bilayer assessed as effect on potential of mean force by measuring reduction in deltaG for gramicidin mixture monomer to dimer and pure gramicidin-bilayer by fluorescence quenching assay
Lipid bilayer [11] = experiment: Induction of membrane perturbation in DC22:1PC LUV bilayer assessed as fluorescence quench rate by measuring gramicidin mixture monomer to dimer equilibrium at 100 uM by fluorescence quenching assay
Lipid bilayer [12] = experiment: Induction of membrane perturbation in DC20:1PC LUV bilayer assessed as fluorescence quench rate by measuring gramicidin mixture monomer to dimer equilibrium at 30 uM by fluorescence quenching assay
Lipid bilayer [13] = experiment: Induction of membrane perturbation in DC18:1PC LUV bilayer assessed as fluorescence quench rate by measuring gramicidin mixture monomer to dimer equilibrium at 30 uM by fluorescence quenching assay; method in brief: as §2
Lipid bilayer [14] = experiment: Induction of membrane perturbation in DC22:1PC LUV bilayer assessed as fluorescence quench rate by measuring gramicidin mixture monomer to dimer equilibrium at 30 uM by fluorescence quenching assay; method in brief: as §1
Lipid bilayer [15] = experiment: Induction of membrane perturbation in DC22:1PC LUV bilayer assessed as effect on potential of mean force by measuring increase in deltaG for gramicidin mixture monomer to dimer and pure gramicidin-bilayer by fluorescence quenching assay
Method in brief: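 ΔΔG(monomer↔dimer) was derived from Tl+/ANTS quench-rate ratios in DC22:1PC LUVs at 1:2000 gramicidin:lipid. Ratios were adjusted for estimated bilayer drug mole fraction and extrapolated linearly to a drug:lipid ratio of 0.084, matching the coarse-grained simulations. Stopped-flow was run at 25 °C.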

Lipid bilayer [16] = experiment: Induction of membrane perturbation in DC22:1PC LUV bilayer assessed as fluorescence quench rate by measuring increase in R(drug)/R(control) ratio at gD:lipid molar ratio of > 1:400 in presence of 10 mol % cholesterol by fluorescence quenching assay
Method in brief: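 Cholesterol added at 10 mol % before LUV formation; DC22:1PC vesicles made with gD:lipid molar ratios between 1:200 and 1:2000, ANTS-loaded. Tl+ influx was followed by stopped-flow fluorescence quench at 25 °C (ex 352 nm, em >450 nm), and traces were fitted to a stretched exponential.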

Lipid bilayer [17] = experiment: Induction of membrane perturbation in DC22:1PC LUV bilayer assessed as fluorescence quench rate by measuring gramicidin mixture monomer to dimer equilibrium at 300 uM by fluorescence quenching assay; method in brief: as §1
Lipid bilayer [18] = experiment: Induction of membrane perturbation in DC20:1PC LUV bilayer assessed as fluorescence quench rate by measuring gramicidin mixture monomer to dimer equilibrium at 300 uM by fluorescence quenching assay
Lipid bilayer [19] = experiment: Induction of membrane perturbation in DC18:1PC LUV bilayer assessed as fluorescence quench rate by measuring gramicidin mixture monomer to dimer equilibrium at 300 uM by fluorescence quenching assay; method in brief: as §2
Lipid bilayer [20] = experiment: Induction of membrane perturbation in DC18:1PC LUV bilayer assessed as fluorescence quench rate by measuring gramicidin mixture monomer to dimer equilibrium at 10 uM by fluorescence quenching assay; method in brief: as §2
Lipid bilayer [21] = experiment: Induction of membrane perturbation in DC22:1PC LUV bilayer assessed as fluorescence quench rate by measuring gramicidin mixture monomer to dimer equilibrium at 10 uM by fluorescence quenching assay; method in brief: as §1
Lipid bilayer [22] = experiment: Induction of membrane perturbation in DC20:1PC LUV bilayer assessed as fluorescence quench rate by measuring gramicidin mixture monomer to dimer equilibrium at 10 uM by fluorescence quenching assay
Lipid bilayer [23] = experiment: Induction of membrane perturbation in DC20:1PC LUV bilayer assessed as fluorescence quench rate by measuring gramicidin mixture monomer to dimer equilibrium at 30000 uM by fluorescence quenching assay
Lipid bilayer [24] = experiment: Induction of membrane perturbation in DC18:1PC LUV bilayer assessed as fluorescence quench rate by measuring gramicidin mixture monomer to dimer equilibrium at 30000 uM by fluorescence quenching assay
Lipid bilayer [25] = experiment: Induction of membrane perturbation in DC22:1PC LUV bilayer assessed as fluorescence quench rate by measuring gramicidin mixture monomer to dimer equilibrium at 30000 uM by fluorescence quenching assay
Lipid bilayer [26] = experiment: Induction of membrane perturbation in DC22:1PC LUV bilayer assessed as fluorescence quench rate by measuring reduction in R(drug)/R(control) ratio by fluorescence quenching assay

SMILES	Activity (Lipid bilayer [1])	deltaG (Lipid bilayer [2]) [kcal/mol]	Activity (Lipid bilayer [4])	deltaG (Lipid bilayer [7]) [kcal/mol]	further results
CCCCCCCCO	Active	-0.4	Dose-dependent effect	-0.3	Activity (Lipid bilayer [3]): inactive; Activity (Lipid bilayer [5]): inactive; Activity (Lipid bilayer [6]): Active
COc1cc(CNC(=O)CCCC/C=C/C(C)C)ccc1O	Active	-0.5		-0.6	Activity (Lipid bilayer [8]): inactive; Activity (Lipid bilayer [9]): inactive; Activity (Lipid bilayer [10]): Active; Activity (Lipid bilayer [11]): Active
Oc1ccc(/C=C/c2cc(O)cc(O)c2)cc1	Active	-1.7	Dose-dependent effect	-1.8	Activity (Lipid bilayer [12]): inactive; Activity (Lipid bilayer [13]): inactive; Activity (Lipid bilayer [14]): Active
CC(C)CCC[C@@H](C)[C@H]1CC[C@H]2[C@@H]3CC=C4C[C@@H](O)CC[C@]4(C)[C@H]3CC[C@]12C		2.5			Activity (Lipid bilayer [15]): Active; Activity (Lipid bilayer [16]): Active
CCCCCCCCCCCCOP(=O)([O-])OCC[N+](C)(C)C	Active	-0.5	Dose-dependent effect	-0.5	Activity (Lipid bilayer [17]): Active; Activity (Lipid bilayer [18]): inactive; Activity (Lipid bilayer [19]): inactive
CCCCCCCCCCCCOCCOCCOCCOCCOCCOCCO	Active	-1.4	Dose-dependent effect	-1.5	Activity (Lipid bilayer [20]): inactive; Activity (Lipid bilayer [21]): Active; Activity (Lipid bilayer [22]): inactive
CC(C)(C)CC(C)(C)c1ccc(OCCOCCOCCOCCOCCOCCOCCOCCOCCOCCO)cc1	Active	-1.5	Dose-dependent effect	-1.6	Activity (Lipid bilayer [12]): inactive; Activity (Lipid bilayer [13]): inactive; Activity (Lipid bilayer [14]): Active
C1CCCCC1		0		0	Activity (Lipid bilayer [23]): inactive; Activity (Lipid bilayer [15]): Active; Activity (Lipid bilayer [24]): inactive; Activity (Lipid bilayer [25]): Active; Activity (Lipid bilayer [26]): Dose-dependent effect
